In brackets after ≈: the same amount, converted by molar mass. Where only a bound is given, the exact number is not on record here.

One test deals with Pseudomonas aeruginosa. Nature of the test: Antibacterial activity against Pseudomonas aeruginosa ATCC 27853. The class given is functional. To be noted: for MIC: Pseudomonas aeruginosa, ATCC 27853. The method in brief:
(§1)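 MIC by serial dilution in Mueller-Hinton broth tubes, pH adjusted to 5.0 with phosphate buffer. A standardized bacterial suspension was inoculated and incubated 16-18 h at 37 °C, and MIC was read as the lowest concentration with no visible growth. Zones were also measured in agar wells on seeded plates, with compounds in DMSO and a DMSO control, triplicate plates, 37 °C for 3-4 days.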

A further test concerns Trichophyton benhamiae. Nature of the test: Antifungal activity against Trichophyton mentagrophytes. As to conditions: for MIC: Trichophyton benhamiae. The test is classed as functional, Arthroderma benhamiae. A digest of the protocol: (§2)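 Agar-well diffusion on Sabouraud agar at pH 5.7. Plates were lawned with a saline spore suspension (one loopful in 3 ml), decanted and dried 1 h at 37 °C. Compounds in DMSO went into punched wells, with a DMSO solvent control. Plates were run in triplicate and kept at 37 °C for 3-4 days, with inhibition-zone diameter as read-out.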

The subject of a further test is Klebsiella pneumoniae. Nature of the test: Antibacterial activity against Klebsiella pneumoniae. As to conditions: for MIC: Klebsiella pneumoniae. The test is classed as functional. The method in brief: as §1
A further test relates to Aspergillus flavus. Nature of the test: Antifungal activity against Aspergillus flavus NCIM 524. The test is classed as functional. As to conditions: for MIC: Aspergillus flavus, NCIM 524. The method in brief: as §2
Another test relates to Escherichia coli. In words: Antibacterial activity against Escherichia coli ATCC 25922. The class given is functional. As to conditions: for MIC: Escherichia coli, ATCC 25922. The method in brief: as §1
In another test the test system is Talaromyces marneffei. In words: Antifungal activity against Penicillium marneffei. The class given is functional. As to conditions: for MIC: Talaromyces marneffei. A digest of the protocol: as §2
The subject of the next test is Aspergillus fumigatus. In words: Antifungal activity against Aspergillus fumigatus NCIM 902. The test is classed as functional. As to conditions: for MIC: Aspergillus fumigatus, NCIM 902.
The next test deals with Staphylococcus aureus. In words: Antibacterial activity against Staphylococcus aureus ATCC 25923. The test is classed as functional. As to conditions: for MIC: Staphylococcus aureus, ATCC 25923. The method in brief: as §1

In general, MIC refers to the smallest concentration in the dilution series that meets the test's criterion for growth inhibition. A low value points to greater potency. As for `CSc1ccc(OCc2nnc3sc(-c4ccccc4)nn23)cc1`, the “inhibition zone (IZ)” value in the test on Pseudomonas aeruginosa, in the test with Trichophyton benhamiae, with Klebsiella pneumoniae, in the test on Aspergillus flavus, in the test with Escherichia coli and with Talaromyces marneffei was 16 mm throughout. The “inhibition zone (IZ)” value in the test on Aspergillus fumigatus and in the test with Staphylococcus aureus was 16 mm each time. Besides, the MIC against Pseudomonas aeruginosa, in the test with Trichophyton benhamiae, with Klebsiella pneumoniae, against Aspergillus flavus, against Escherichia coli and in the test with Talaromyces marneffei was 6.25 µg/mL (≈ 17.6 µM) each time. Also, the MIC with Aspergillus fumigatus and in the test with Staphylococcus aureus was 6.25 µg/mL (≈ 17.6 µM) throughout.
For `CS(=O)(=O)c1ccc(OCc2nnc3n2N=C(c2ccc(Cl)cc2Cl)CS3)cc1`, the “inhibition zone (IZ)” value with Pseudomonas aeruginosa is recorded as 11 mm; in the test on Trichophyton benhamiae it was 11 mm; in the test with Klebsiella pneumoniae it was 11 mm; with Aspergillus flavus it was 11 mm; in the test on Escherichia coli, 11 mm; with Talaromyces marneffei it was below 10 mm. In addition, the “inhibition zone (IZ)” value in the test with Aspergillus fumigatus and in the test on Staphylococcus aureus was 11 mm in each case. The MIC in the test with Pseudomonas aeruginosa came to 12.5 µg/mL (≈ 26.6 µM); with Trichophyton benhamiae, 12.5 µg/mL (≈ 26.6 µM); against Klebsiella pneumoniae, 12.5 µg/mL (≈ 26.6 µM); in the test on Aspergillus flavus, 12.5 µg/mL (≈ 26.6 µM); in the test with Escherichia coli, 12.5 µg/mL (≈ 26.6 µM); in the test on Talaromyces marneffei, 25 µg/mL (≈ 53.3 µM). For the same compound, the MIC against Aspergillus fumigatus and against Staphylococcus aureus was 12.5 µg/mL (≈ 26.6 µM) throughout.
For the compound `CSc1ccc(OCc2nnc3n2N=C(c2ccc(Cl)cc2Cl)CS3)cc1`, the “inhibition zone (IZ)” value with Pseudomonas aeruginosa, in the test with Trichophyton benhamiae, in the test on Klebsiella pneumoniae, with Aspergillus flavus, in the test on Escherichia coli and with Talaromyces marneffei was 16 mm in each case. For the same compound, the “inhibition zone (IZ)” value in the test on Aspergillus fumigatus and in the test on Staphylococcus aureus was 16 mm throughout. The MIC in the test with Pseudomonas aeruginosa, with Trichophyton benhamiae, against Klebsiella pneumoniae, in the test with Aspergillus flavus, in the test on Escherichia coli and against Talaromyces marneffei was 6.25 µg/mL (≈ 14.3 µM) in each case. Moreover, the MIC with Aspergillus fumigatus and in the test on Staphylococcus aureus was 6.25 µg/mL (≈ 14.3 µM) in each case.
On to `CSc1ccc(OCc2nnc3sc(Cc4ccccc4)nn23)cc1`, for which the “inhibition zone (IZ)” value with Pseudomonas aeruginosa, in the test with Trichophyton benhamiae, with Klebsiella pneumoniae, in the test with Aspergillus flavus, in the test on Escherichia coli and in the test on Talaromyces marneffei was 16 mm in each case. The “inhibition zone (IZ)” value in the test on Aspergillus fumigatus and with Staphylococcus aureus was 16 mm each time. The MIC against Pseudomonas aeruginosa, against Trichophyton benhamiae, in the test on Klebsiella pneumoniae, with Aspergillus flavus, against Escherichia coli and against Talaromyces marneffei was 6.25 µg/mL (≈ 17 µM) each time. Also, the MIC against Aspergillus fumigatus and with Staphylococcus aureus was 6.25 µg/mL (≈ 17 µM) each time.
In the case of `CCSc1ccc(OCc2nnc3sc(-c4ccccc4N)nn23)cc1`, the “inhibition zone (IZ)” value in the test on Pseudomonas aeruginosa, with Trichophyton benhamiae, in the test with Klebsiella pneumoniae, with Aspergillus flavus, in the test with Escherichia coli and in the test with Talaromyces marneffei was below 10 mm throughout. Also, the “inhibition zone (IZ)” value in the test on Aspergillus fumigatus and in the test on Staphylococcus aureus was below 10 mm throughout. Moreover, the MIC against Pseudomonas aeruginosa, in the test on Trichophyton benhamiae, in the test on Klebsiella pneumoniae, in the test with Aspergillus flavus, in the test with Escherichia coli and in the test with Talaromyces marneffei was 25 µg/mL (≈ 65.2 µM) throughout. Besides, the MIC in the test on Aspergillus fumigatus and against Staphylococcus aureus was 25 µg/mL (≈ 65.2 µM) in each case.
As to `CSc1ccc(OCc2nnc3sc(-c4cccc(Cl)c4Cl)nn23)cc1`, the “inhibition zone (IZ)” value in the test on Pseudomonas aeruginosa, in the test on Trichophyton benhamiae, in the test on Klebsiella pneumoniae, in the test with Aspergillus flavus, with Escherichia coli and in the test with Talaromyces marneffei was 16 mm throughout. In addition, the “inhibition zone (IZ)” value in the test on Aspergillus fumigatus and in the test with Staphylococcus aureus was 16 mm in each case. In addition, the MIC against Pseudomonas aeruginosa, with Trichophyton benhamiae, in the test on Klebsiella pneumoniae, against Aspergillus flavus, in the test with Escherichia coli and in the test on Talaromyces marneffei was 6.25 µg/mL (≈ 14.8 µM) each time. Also, the MIC against Aspergillus fumigatus and in the test on Staphylococcus aureus was 6.25 µg/mL (≈ 14.8 µM) throughout.
Regarding `CS(=O)(=O)c1ccc(OCc2nnc3sc(-c4cccc(Cl)c4Cl)nn23)cc1`, the “inhibition zone (IZ)” value in the test on Pseudomonas aeruginosa, in the test with Trichophyton benhamiae, in the test with Klebsiella pneumoniae, with Aspergillus flavus, in the test with Escherichia coli and with Talaromyces marneffei was 16 mm throughout. For the same compound, the “inhibition zone (IZ)” value in the test on Aspergillus fumigatus and in the test on Staphylococcus aureus was 16 mm each time. Further, the MIC in the test on Pseudomonas aeruginosa, against Trichophyton benhamiae, in the test on Klebsiella pneumoniae, against Aspergillus flavus, with Escherichia coli and against Talaromyces marneffei was 6.25 µg/mL (≈ 13.7 µM) each time. The MIC with Aspergillus fumigatus and with Staphylococcus aureus was 6.25 µg/mL (≈ 13.7 µM) each time.
As for `CSc1ccc(OCc2nnc3sc(-c4ccc(C)cc4)nn23)cc1`, the “inhibition zone (IZ)” value in the test with Pseudomonas aeruginosa, in the test with Trichophyton benhamiae, in the test on Klebsiella pneumoniae, in the test with Aspergillus flavus, in the test on Escherichia coli and in the test with Talaromyces marneffei was 16 mm each time. Further, the “inhibition zone (IZ)” value in the test on Aspergillus fumigatus and in the test on Staphylococcus aureus was 16 mm each time. The MIC with Pseudomonas aeruginosa, with Trichophyton benhamiae, in the test on Klebsiella pneumoniae, in the test with Aspergillus flavus, in the test with Escherichia coli and in the test on Talaromyces marneffei was 6.25 µg/mL (≈ 17 µM) each time. For the same compound, the MIC against Aspergillus fumigatus and in the test with Staphylococcus aureus was 6.25 µg/mL (≈ 17 µM) throughout.
Turning to `CS(=O)(=O)c1ccc(OCc2nnc3sc(Cc4ccccc4)nn23)cc1`, the “inhibition zone (IZ)” value with Pseudomonas aeruginosa was 11 mm; with Trichophyton benhamiae, 11 mm; in the test on Klebsiella pneumoniae, 11 mm; in the test with Aspergillus flavus it was 11 mm; in the test with Escherichia coli, 11 mm; with Talaromyces marneffei, below 10 mm. Also, the “inhibition zone (IZ)” value in the test with Aspergillus fumigatus and with Staphylococcus aureus was 11 mm in each case. For the same compound, the minimal inhibitory concentration (MIC) came out at 12.5 µg/mL (≈ 31.2 µM) in the test on Pseudomonas aeruginosa; 12.5 µg/mL (≈ 31.2 µM) against Trichophyton benhamiae; 12.5 µg/mL (≈ 31.2 µM) in the test with Klebsiella pneumoniae; 12.5 µg/mL (≈ 31.2 µM) against Aspergillus flavus; 12.5 µg/mL (≈ 31.2 µM) with Escherichia coli; 25 µg/mL (≈ 62.4 µM) in the test with Talaromyces marneffei. Moreover, the MIC against Aspergillus fumigatus and with Staphylococcus aureus was 12.5 µg/mL (≈ 31.2 µM) throughout.
As to `CS(=O)(=O)c1ccc(OCc2nnc3n2N=C(c2ccc(O)c(C(N)=O)c2)CS3)cc1`, the “inhibition zone (IZ)” value with Pseudomonas aeruginosa is on record as 11 mm; in the test on Trichophyton benhamiae it was 11 mm; in the test on Klebsiella pneumoniae, 11 mm; with Aspergillus flavus it was 11 mm; in the test on Escherichia coli it was 11 mm; in the test with Talaromyces marneffei it was below 10 mm. The “inhibition zone (IZ)” value in the test on Aspergillus fumigatus and in the test with Staphylococcus aureus was 11 mm throughout. Also, the MIC with Pseudomonas aeruginosa was 12.5 µg/mL (≈ 27.2 µM); against Trichophyton benhamiae, 12.5 µg/mL (≈ 27.2 µM); against Klebsiella pneumoniae it was 12.5 µg/mL (≈ 27.2 µM); with Aspergillus flavus, 12.5 µg/mL (≈ 27.2 µM); in the test on Escherichia coli, 12.5 µg/mL (≈ 27.2 µM); with Talaromyces marneffei it was 25 µg/mL (≈ 54.4 µM). Also, the MIC against Aspergillus fumigatus and against Staphylococcus aureus was 12.5 µg/mL (≈ 27.2 µM) each time.
As for `CSc1ccc(OCc2nnc3sc(-c4ccc(N)cc4)nn23)cc1`, the “inhibition zone (IZ)” value with Pseudomonas aeruginosa, with Trichophyton benhamiae, in the test with Klebsiella pneumoniae, in the test with Aspergillus flavus, with Escherichia coli and with Talaromyces marneffei was 16 mm in each case. The “inhibition zone (IZ)” value with Aspergillus fumigatus and in the test with Staphylococcus aureus was 16 mm in each case. For the same compound, the MIC against Pseudomonas aeruginosa, with Trichophyton benhamiae, against Klebsiella pneumoniae, in the test on Aspergillus flavus, against Escherichia coli and against Talaromyces marneffei was 6.25 µg/mL (≈ 16.9 µM) in each case. Moreover, the MIC with Aspergillus fumigatus and against Staphylococcus aureus was 6.25 µg/mL (≈ 16.9 µM) each time.
In the case of `CSc1ccc(OCc2nnc3n2N=C(c2ccc(O)c(C(N)=O)c2)CS3)cc1`, the “inhibition zone (IZ)” value in the test on Pseudomonas aeruginosa, in the test with Trichophyton benhamiae, with Klebsiella pneumoniae, with Aspergillus flavus, with Escherichia coli and in the test on Talaromyces marneffei was below 10 mm throughout. Also, the “inhibition zone (IZ)” value in the test with Aspergillus fumigatus and in the test with Staphylococcus aureus was below 10 mm in each case. The MIC against Pseudomonas aeruginosa, against Trichophyton benhamiae, against Klebsiella pneumoniae, against Aspergillus flavus, with Escherichia coli and in the test with Talaromyces marneffei was 25 µg/mL (≈ 58.5 µM) in each case. For the same compound, the MIC against Aspergillus fumigatus and in the test with Staphylococcus aureus was 25 µg/mL (≈ 58.5 µM) throughout.
